In ChEMBL document CHEMBL4229408 (Bioorg Med Chem, 2018):

Columns and labels:
[1] = Antiproliferative activity against human CAR cells after 48 hrs by MTT assay; format: functional, cell-based
Outline: (§1)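 CAR cells (CAL27 made cisplatin-resistant by 10 cycles of 10–80 μM cisplatin) kept in DMEM/10% FBS with 80 μM cisplatin. Seeded 2×10^4 cells/well and exposed to 0, 25, 50, 75 and 100 μM for 48 or 72 h, with 0.5% DMSO as vehicle. MTT (500 μg/ml) added for 4 h at 37 °C, formazan dissolved in DMSO, A570 read as % of control, IC50 derived.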

[2] = Antiproliferative activity against human CAR cells after 72 hrs by MTT assay; format: functional, cell-based; outline: as §1
[3] = Antitumor activity against human CAR cells xenografted in BALB/c nude mouse assessed as tumor weight at 25 mg/kg, po qd administered for 30 days measured on day 31 relative to control; format: functional
Outline: (§2)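 Male BALB/c nude mice, four weeks old, implanted subcutaneously in the flank with CAR cells (cisplatin-resistant CAL27 kept in 80 μM cisplatin), 1×10^7 cells/mouse in 0.2 mL medium:Matrigel 1:1. Dosing began at ~50 mm3 tumors (day 22), eight mice/group, oral once daily for 30 days; vehicle 1,2-propanediol. Sacrificed day 31; excised tumors weighed, compared to vehicle controls.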

[4] = Antitumor activity against human CAR cells xenografted in BALB/c nude mouse assessed as inhibition of tumor weight at 50 mg/kg, po qd administered for 30 days measured on day 31 relative to control; format: functional; set-up: scale not given: the % may be the effect or the level left; outline: as §2
[5] = Antitumor activity against human CAR cells xenografted in BALB/c nude mouse assessed as inhibition of tumor weight at 100 mg/kg, po qd administered for 30 days measured on day 31 relative to control; format: functional; set-up: scale not given: the % may be the effect or the level left; outline: as §2
Mus musculus [6] = test: Toxicity in BALB/c nude mouse xenografted with human CAR cells assessed as change in body weight at 25 to 100 mg/kg, po qd administered for 30 days measured during compound dosing; format: organism-based; conditions: in vivo, 720 h
Outline: (§3)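 During the 30-day once-daily oral dosing (25–100 mg/kg) of CAR-xenografted nude mice, body weight, food intake and behaviour were tracked and compared with vehicle-treated controls.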

Mus musculus [7] = test: Toxicity in BALB/c nude mouse xenografted with human CAR cells assessed as change in food consumption at 25 to 100 mg/kg, po qd administered for 30 days measured during compound dosing; format: organism-based; conditions: in vivo, 720 h; outline: as §3
Mus musculus [8] = test: Toxicity in BALB/c nude mouse xenografted with human CAR cells assessed as change in behavior at 25 to 100 mg/kg, po qd administered for 30 days measured during compound dosing; format: organism-based; conditions: in vivo, 720 h; outline: as §3
Mus musculus [9] = test: Toxicity in BALB/c nude mouse xenografted with human CAR cells assessed as total protein levels in blood at 25 mg/kg, po qd administered for 30 days measured on day 31 (reference value: 5.6 +/- 0.283 g/dL); format: organism-based; conditions: in vivo, 720 h
Mus musculus [10] = test: Toxicity in BALB/c nude mouse xenografted with human CAR cells assessed as total protein levels in blood at 50 mg/kg, po qd administered for 30 days measured on day 31 (reference value: 5.6 +/- 0.283 g/dL); format: organism-based; conditions: in vivo, 720 h
Mus musculus [11] = test: Toxicity in BALB/c nude mouse xenografted with human CAR cells assessed as total protein levels in blood at 100 mg/kg, po qd administered for 30 days measured on day 31 (reference value: 5.6 +/- 0.283 g/dL); format: organism-based; conditions: in vivo, 720 h
Mus musculus [12] = test: Toxicity in BALB/c nude mouse xenografted with human CAR cells assessed as albumin levels in blood at 25 mg/kg, po qd administered for 30 days measured on day 31 (reference value: 3.45 +/- 0.138 g/dL); format: organism-based; conditions: in vivo, 720 h
Mus musculus [13] = test: Toxicity in BALB/c nude mouse xenografted with human CAR cells assessed as albumin levels in blood at 50 mg/kg, po qd administered for 30 days measured on day 31 (reference value: 3.45 +/- 0.138 g/dL); format: organism-based; conditions: in vivo, 720 h
Mus musculus [14] = test: Toxicity in BALB/c nude mouse xenografted with human CAR cells assessed as albumin levels in blood at 100 mg/kg, po qd administered for 30 days measured on day 31 (reference value: 3.45 +/- 0.138 g/dL); format: organism-based; conditions: in vivo, 720 h
Mus musculus [15] = test: Toxicity in BALB/c nude mouse xenografted with human CAR cells assessed as blood urea nitrogen levels in blood at 25 mg/kg, po qd administered for 30 days measured on day 31 (reference value: 27.7 +/- 4.116 mg/dL); format: organism-based; conditions: in vivo, 720 h
Mus musculus [16] = test: Toxicity in BALB/c nude mouse xenografted with human CAR cells assessed as blood urea nitrogen levels in blood at 50 mg/kg, po qd administered for 30 days measured on day 31 (reference value: 27.7 +/- 4.116 mg/dL); format: organism-based; conditions: in vivo, 720 h
Mus musculus [17] = test: Toxicity in BALB/c nude mouse xenografted with human CAR cells assessed as blood urea nitrogen levels in blood at 100 mg/kg, po qd administered for 30 days measured on day 31 (reference value: 27.7 +/- 4.116 mg/dL); format: organism-based; conditions: in vivo, 720 h
Mus musculus [18] = test: Toxicity in BALB/c nude mouse xenografted with human CAR cells assessed as creatinine levels in blood at 25 mg/kg, po qd administered for 30 days measured on day 31 (reference value: 1 +/- 0.18 mg/dL); format: organism-based; conditions: in vivo, 720 h
Mus musculus [19] = test: Toxicity in BALB/c nude mouse xenografted with human CAR cells assessed as creatinine levels in blood at 50 mg/kg, po qd administered for 30 days measured on day 31 (reference value: 1 +/- 0.18 mg/dL); format: organism-based; conditions: in vivo, 720 h
Mus musculus [20] = test: Toxicity in BALB/c nude mouse xenografted with human CAR cells assessed as creatinine levels in blood at 100 mg/kg, po qd administered for 30 days measured on day 31 (reference value: 1 +/- 0.18 mg/dL); format: organism-based; conditions: in vivo, 720 h
Mus musculus [21] = test: Toxicity in BALB/c nude mouse xenografted with human CAR cells assessed as uric acid levels in blood at 25 mg/kg, po qd administered for 30 days measured on day 31 (reference value: 4.65 +/- 0.864 mg/dL); format: organism-based; conditions: in vivo, 720 h
Mus musculus [22] = test: Toxicity in BALB/c nude mouse xenografted with human CAR cells assessed as uric acid levels in blood at 50 mg/kg, po qd administered for 30 days measured on day 31 (reference value: 4.65 +/- 0.864 mg/dL); format: organism-based; conditions: in vivo, 720 h
Mus musculus [23] = test: Toxicity in BALB/c nude mouse xenografted with human CAR cells assessed as uric acid levels in blood at 100 mg/kg, po qd administered for 30 days measured on day 31 (reference value: 4.65 +/- 0.864 mg/dL); format: organism-based; conditions: in vivo, 720 h
Mus musculus [24] = test: Toxicity in BALB/c nude mouse xenografted with human CAR cells assessed as glucose levels in blood at 25 mg/kg, po qd administered for 30 days measured on day 31 (reference value: 180 +/- 10.392 mg/dL); format: organism-based; conditions: in vivo, 720 h
Mus musculus [25] = test: Toxicity in BALB/c nude mouse xenografted with human CAR cells assessed as glucose levels in blood at 50 mg/kg, po qd administered for 30 days measured on day 31 (reference value: 180 +/- 10.392 mg/dL); format: organism-based; conditions: in vivo, 720 h
Mus musculus [26] = test: Toxicity in BALB/c nude mouse xenografted with human CAR cells assessed as glucose levels in blood at 100 mg/kg, po qd administered for 30 days measured on day 31 (reference value: 180 +/- 10.392 mg/dL); format: organism-based; conditions: in vivo, 720 h
[27] = Prodrug conversion in Sprague-Dawley rat whole blood assessed as formation of pterostilbene-4'-O-sulfate by measuring Tmax of metabolite at 100 mg/kg, po using HPbetaCD, PEG300, H2O formulation at 20:10:70 by LC-MS method; format: ADME, organism-based; conditions: in vivo
Outline: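 Male Sprague-Dawley rats (200–220 g), n = 3, given a single oral 100 mg/kg dose in HPβCD:PEG300:H2O 20:10:70 (10 mg/mL). Tail-vein blood collected into heparin at 0.5–24 h (0.5, 1, 1.5, 2, 3, 4, 5, 6, 8, 24 h).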

COc1ccc(/C=C/c2cc(OC(=O)C(C)(CO)CO)cc(OC(=O)C(C)(CO)CO)c2)cc1
IC50 [1]: 73.9 µM
IC50 [2]: 70.8 µM

COc1cc(O)cc(/C=C/c2ccc(OC(=O)C(C)(CO)CO)cc2)c1
IC50 [2]: 64 µM

CC(CO)(CO)C(=O)Oc1ccc(/C=C/c2cc(OC(=O)C(C)(CO)CO)cc(OC(=O)C(C)(CO)CO)c2)cc1
IC50 [2]: 124 µM

CC(CO)(CO)C(=O)Oc1cc(O)cc(/C=C/c2ccc(O)cc2)c1
IC50 [1]: 54.9 µM

COc1cc(/C=C/c2ccc(OC(=O)C(C)(CO)CO)cc2)cc(OC(C)=O)c1
IC50 [1]: 52 µM
IC50 [2]: 50.3 µM

COc1cc(/C=C/c2ccc(OC(=O)C(C)(CO)CO)cc2)cc(OC)c1
IC50 [1]: 73.2 µM
IC50 [2]: 32.6 µM
Activity [3]: 60%
Activity [4]: 47%
Activity [5]: 22%
Activity (Mus musculus [6]): Non-Toxic
Activity (Mus musculus [7]): Non-Toxic
Activity (Mus musculus [8]): Non-Toxic
Activity (Mus musculus [9]): 5.383 g/dL
Activity (Mus musculus [10]): 5.583 g/dL
Activity (Mus musculus [11]): 5.283 g/dL
Activity (Mus musculus [12]): 3.666 g/dL
Activity (Mus musculus [13]): 3.417 g/dL
Activity (Mus musculus [14]): 3.4 g/dL
Activity (Mus musculus [15]): 28.2 mg/dL
Activity (Mus musculus [16]): 30.95 mg/dL
Activity (Mus musculus [17]): 29.25 mg/dL
Activity (Mus musculus [18]): 1.133 mg/dL
Activity (Mus musculus [19]): 0.91 mg/dL
Activity (Mus musculus [20]): 0.83 mg/dL
Activity (Mus musculus [21]): 4.567 mg/dL
Activity (Mus musculus [22]): 5.45 mg/dL
Activity (Mus musculus [23]): 5.05 mg/dL
Activity (Mus musculus [24]): 181.333 mg/dL
Activity (Mus musculus [25]): 172.5 mg/dL
Activity (Mus musculus [26]): 196.5 mg/dL
Tmax [27]: 2 h

CC(=O)Oc1cc(/C=C/c2ccc(OC(=O)C(C)(CO)CO)cc2)cc(OC(C)=O)c1
IC50 [1]: 103 µM
IC50 [2]: 116 µM

CC(=O)Oc1cc(/C=C/c2ccc(OC(=O)C(C)(CO)CO)cc2)cc(OC(=O)C(C)(CO)CO)c1
IC50 [1]: 122 µM
IC50 [2]: 119 µM

COc1cc(/C=C/c2ccc(OC(=O)C(C)(CO)CO)cc2)cc(OC(=O)C(C)(CO)CO)c1
IC50 [1]: 56.5 µM
IC50 [2]: 59.8 µM

COc1ccc(/C=C/c2cc(OC)cc(OC(=O)C(C)(CO)CO)c2)cc1
IC50 [1]: 64.2 µM
IC50 [2]: 67.3 µM

COc1ccc(/C=C/c2cc(O)cc(OC)c2)cc1
IC50 [1]: 100 µM
IC50 [2]: 98.3 µM

Oc1ccc(/C=C/c2cc(O)cc(O)c2)cc1 [RESVERATROL]
IC50 [2]: 88.3 µM
